Assay outcomes as filed in PubChem.
miR122 inh = inhibitors of miR-122 in Huh7 cells; Huh7 miR-122 Renilla luciferase sensor, 48 h; neutral wells = 0, positive control = 100; activation (reporter increase), % at 12.5 µM; 0.3% of 340,000 active; AID 602342;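 active means mean replicate activation score at least 90 and every replicate individually at or above 90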;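 further: higher luciferase means less miR-122 activity so hits act as miR-122 inhibitors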
CAL PDZ FP-1 = CAL PDZ (human) peptide binding inhibition | inhibition, % at 24.9 µM | 0.92% of 300,000 active | purified CAL PDZ, TMR-peptide fluorescence polarization, 1 h;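 active means mean inhibition of at least 30% with at least half of replicates also reaching 30%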
SR-BI DiI-HDL act = activators of SR-BI mediated HDL lipid uptake; CHO ldlA[mSR-BI] cells, DiI-HDL uptake fluorescence, 3 h; 100 = double the neutral-control signal; activation, % at 12.5 µM; 0.096% of 320,000 active; AID 504775;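 active means mean replicate activation of at least 60% and every replicate at or above 60%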
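Test system: SR-BI-overexpressing, LDLR-lacking CHO cells; Medium: Ham's F12 with 0.5% BSA, HEPES 25 mM, pH 7.4; Schedule: 3 h, 37 °C; Technique: bottom-read fluorescence, 550/595 nm.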
ARNT-TACC3 inh = ARNT/TACC3 interaction disruption. 0.66% of 390,000 active. Q9Y6A5. inhibition, % at 9.99 µM. AlphaScreen His-ARNT PAS-B/GST-TACC3 binding, luminescence; TACC3 fragment carries E629A point mutation;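 active means mean inhibition of replicates at least 50% and at least half of replicates each reaching 50%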
CAL PDZ FP-2 = inhibitors of human CAL PDZ peptide binding | Q9HD26 | purified CAL PDZ, TMR-peptide fluorescence polarization, 1 h | inhibition, % at 20 µM | 0.02% of 330,000 active | AID 504414;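 active means highest replicate inhibition of at least 40%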
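Material: tagged CAL PDZ protein CerCALP, purified; buffer or medium: sodium phosphate/NaCl buffer pH 7.4 with TCEP, IgG, Thesit; also added: fluorescent TMR peptide probe; schedule: 1 h incubation at room temperature before polarization reading; technique: fluorescence polarization from S- and P-plane intensities, G-factor corrected; control set: unlabelled peptide and DMSO controls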
SR-BI DiI inh = mouse SR-BI HDL lipid transfer inhibition | Q61009 | ldlA[mSR-BI] CHO cells, DiI-HDL uptake fluorescence, 3 h | inhibition, % at 12.5 µM | 0.96% of 320,000 active | AID 488896;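 active means mean replicate inhibition of at least 70% and a set share of replicates each scoring 70 or more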
Target sequence (Q61009 whole entry, looked up): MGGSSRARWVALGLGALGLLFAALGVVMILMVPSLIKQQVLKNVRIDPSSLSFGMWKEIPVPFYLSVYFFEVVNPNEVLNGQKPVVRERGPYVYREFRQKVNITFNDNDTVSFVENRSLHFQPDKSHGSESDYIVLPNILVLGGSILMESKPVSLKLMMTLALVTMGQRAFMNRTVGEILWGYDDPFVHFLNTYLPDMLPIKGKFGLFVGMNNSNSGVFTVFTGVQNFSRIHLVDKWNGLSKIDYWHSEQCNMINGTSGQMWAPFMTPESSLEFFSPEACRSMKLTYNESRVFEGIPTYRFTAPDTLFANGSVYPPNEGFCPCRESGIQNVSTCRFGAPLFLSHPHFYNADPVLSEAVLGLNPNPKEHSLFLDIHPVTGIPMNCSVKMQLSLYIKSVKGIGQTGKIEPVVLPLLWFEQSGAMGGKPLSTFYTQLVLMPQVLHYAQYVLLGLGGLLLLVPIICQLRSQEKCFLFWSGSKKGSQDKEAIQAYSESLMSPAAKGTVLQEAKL
A number is an active result; [ ] = remark or other dose. Hits are enriched below; roughly 2.1% of the tested compounds scored in any of these assays.

`COc1cc(/C=N/NC(N)=S)cc(Br)c1OCc1ccccc1F` gave CAL PDZ FP-1 123.7, SR-BI DiI-HDL act inactive, ARNT-TACC3 inh inactive, CAL PDZ FP-2 inactive and SR-BI DiI inh inactive.
Screening Cc1cc(=O)[nH]c(N/N=C/c2c(O)n(-c3ccccc3)c(=O)c3ccccc23)n1 returned miR122 inh inactive, CAL PDZ FP-1 inactive, SR-BI DiI-HDL act inactive, ARNT-TACC3 inh 72, CAL PDZ FP-2 inactive and SR-BI DiI inh inactive.
COc1ccc(-c2cn(CC[C@@H]3CC[C@@H](N)[C@H](CO)O3)nn2)cc1 was read as ARNT-TACC3 inh inactive.
COCCCNCCCCOc1ccc(Br)cc1Cl was read as miR122 inh inactive, CAL PDZ FP-1 inactive, SR-BI DiI-HDL act inactive, ARNT-TACC3 inh inactive, CAL PDZ FP-2 inactive and SR-BI DiI inh inactive.
For CCCNC(=O)NC[C@@H]1[C@@H](c2ccc(C3=CCCC3)cc2)[C@@H](CO)N1C(=O)CC the results were miR122 inh 143[16.7 µM] and ARNT-TACC3 inh inactive.
For COc1ccc(S(=O)(=O)N2CCC3(CC2)OCCN3S(=O)(=O)c2cccs2)cc1 the results were miR122 inh inactive, CAL PDZ FP-1 inactive, SR-BI DiI-HDL act inactive, ARNT-TACC3 inh inactive, CAL PDZ FP-2 inactive and SR-BI DiI inh inactive.
O=C(/C=C/c1cccc2ccccc12)N1CCOCC1 was read as CAL PDZ FP-1 49, SR-BI DiI-HDL act inactive, ARNT-TACC3 inh inactive, CAL PDZ FP-2 inactive and SR-BI DiI inh inactive.
For CCN1CCSc2ccc(C(=O)Nc3ccc(NC(C)=O)cc3)cc21 the results were miR122 inh inactive, CAL PDZ FP-1 inactive, SR-BI DiI-HDL act inactive, ARNT-TACC3 inh inactive, CAL PDZ FP-2 inactive and SR-BI DiI inh 80.
Screening CNC[C@H]1Oc2ccc(NS(=O)(=O)c3ccc(OC)cc3)cc2CC(=O)N([C@H](C)CO)C[C@H]1C returned miR122 inh inactive.
`Cc1c(Cl)cccc1NC(=S)N(CCN(C)C)C(C)c1ccccn1` (stereo not drawn) gave miR122 inh inactive, CAL PDZ FP-1 81, SR-BI DiI-HDL act inactive, ARNT-TACC3 inh 54, CAL PDZ FP-2 inactive and SR-BI DiI inh inactive.
`CCN(CC)S(=O)(=O)c1cccc(NC(=O)/C=C/c2cccc([N+](=O)[O-])c2)c1` gave miR122 inh inactive, CAL PDZ FP-1 inactive, SR-BI DiI-HDL act inactive, ARNT-TACC3 inh inactive, CAL PDZ FP-2 inactive and SR-BI DiI inh inactive.
CC(C)NC(=O)N1C[C@@H]2[C@H](c3ccccc31)[C@H](CO)N2Cc1ccccc1 was read as miR122 inh inactive and ARNT-TACC3 inh inactive.
Screening CN=c1scc(-c2ccccc2F)n1/N=C(\C)c1cccnc1 returned CAL PDZ FP-1 inactive, SR-BI DiI-HDL act inactive, ARNT-TACC3 inh 40, CAL PDZ FP-2 inactive and SR-BI DiI inh inactive.
For C[C@@H]1CN([C@@H](C)CO)C(=O)c2cc(NC(=O)C3CC3)ccc2O[C@H]1CN(C)Cc1ccc(-c2ccccc2)cc1 the results were miR122 inh inactive and ARNT-TACC3 inh inactive.
Screening COc1ccc(S(=O)(=O)Nc2ccc(S(=O)(=O)N3CCOCC3)cc2)cc1C returned miR122 inh inactive, CAL PDZ FP-1 inactive, SR-BI DiI-HDL act inactive, ARNT-TACC3 inh inactive, CAL PDZ FP-2 inactive and SR-BI DiI inh inactive.
CC(=O)N1c2ccc(S(=O)(=O)N3CCC(C(=O)Nc4ccccn4)CC3)cc2CC1C (stereo not drawn) was read as miR122 inh inactive, CAL PDZ FP-1 inactive, SR-BI DiI-HDL act inactive, ARNT-TACC3 inh inactive, CAL PDZ FP-2 inactive and SR-BI DiI inh inactive.
For O=C1C=CC(c2ccccc2)(c2ccccc2)CC1 the results were miR122 inh inactive, CAL PDZ FP-1 38, SR-BI DiI-HDL act inactive, ARNT-TACC3 inh inactive, CAL PDZ FP-2 inactive and SR-BI DiI inh inactive.
`O=[N+]([O-])c1cccc(-c2ccc(/C=N/Nc3nc(N4CCCCC4)nc(N4CCCCC4)n3)o2)c1` gave CAL PDZ FP-1 inactive, SR-BI DiI-HDL act inactive, ARNT-TACC3 inh inactive, CAL PDZ FP-2 inactive and SR-BI DiI inh 84.
Cc1cc(=O)[nH]c(N/N=C/c2ccc(Br)s2)n1 was read as miR122 inh inactive, CAL PDZ FP-1 inactive, SR-BI DiI-HDL act inactive, ARNT-TACC3 inh 61, CAL PDZ FP-2 inactive and SR-BI DiI inh inactive.
Screening CN1C(=O)c2cc(NC(=O)Cc3ccccc3)ccc2OC[C@@H]2O[C@H](CC(=O)NC3CCC3)CC[C@@H]21 returned miR122 inh 125[16.7 µM] and ARNT-TACC3 inh inactive.
For COc1ccc(/C=N/NC(=O)c2ccc(COc3ccccc3Cl)o2)c(OC)c1C the results were miR122 inh inactive, CAL PDZ FP-1 inactive, SR-BI DiI-HDL act inactive, ARNT-TACC3 inh inactive, CAL PDZ FP-2 inactive and SR-BI DiI inh 76.
`COC(=O)C1=C(C)NC(C)=C(C(=O)OC)C1c1ccco1` gave CAL PDZ FP-1 91, SR-BI DiI-HDL act inactive, ARNT-TACC3 inh inactive, CAL PDZ FP-2 inactive and SR-BI DiI inh inactive.
CCOC(=O)c1c(C)[nH]c(N=Nc2cccc(OC)c2)c1C was read as miR122 inh inactive, CAL PDZ FP-1 inactive, SR-BI DiI-HDL act inactive, ARNT-TACC3 inh inactive, CAL PDZ FP-2 inactive and SR-BI DiI inh inactive.
Screening C=C(CN(C)C)C(=O)c1cc(C)ccc1C returned miR122 inh inactive, CAL PDZ FP-1 inactive, SR-BI DiI-HDL act inactive, ARNT-TACC3 inh inactive, CAL PDZ FP-2 inactive and SR-BI DiI inh 81.
Screening CC(C)NC(=O)Nc1ccc2c(c1)C(=O)N([C@H](C)CO)C[C@H](C)[C@@H](CN(C)S(=O)(=O)c1cccs1)OCCCC[C@@H](C)O2 returned miR122 inh inactive and ARNT-TACC3 inh inactive.
Screening Fc1cccc(COc2ccccc2C(=S)N2CCCC2)c1 returned miR122 inh inactive, CAL PDZ FP-1 43, SR-BI DiI-HDL act inactive, ARNT-TACC3 inh inactive and SR-BI DiI inh inactive.
Fc1ccc(-n2nnc(-c3nccs3)n2)cc1 was read as miR122 inh 136, CAL PDZ FP-1 inactive, SR-BI DiI-HDL act inactive, ARNT-TACC3 inh inactive, CAL PDZ FP-2 inactive and SR-BI DiI inh inactive.
O=C(c1ccccn1)N1C[C@H]2[C@@H](c3ccccc31)[C@@H](CO)N2C(=O)CC1CC1 was read as miR122 inh inactive and ARNT-TACC3 inh 45.
Screening COc1ccc(C(=O)Nc2nc3ccccc3[nH]2)cc1 returned miR122 inh inactive, CAL PDZ FP-1 inactive, SR-BI DiI-HDL act inactive, ARNT-TACC3 inh inactive, CAL PDZ FP-2 inactive and SR-BI DiI inh inactive.
For CO[C@@H]1CN(C)C(=O)c2cc(NC(=O)c3ccc(F)cc3)ccc2OC[C@@H](C)N(C(=O)c2ccc(F)cc2)C[C@@H]1C the results were ARNT-TACC3 inh inactive.
CSc1ccccc1C(=O)Nc1ccc2c(c1)CCC2 was read as miR122 inh inactive, CAL PDZ FP-1 68, SR-BI DiI-HDL act inactive, ARNT-TACC3 inh inactive, CAL PDZ FP-2 inactive and SR-BI DiI inh inactive.
